Bioassay records from PubChem.
NPY2 pot ag – human NPY-Y2 potentiation or agonism, primary screen; AID 1359; activation, % at 3.6 µM; cells expressing NPY-Y2, potentiator/agonist read-out; P49146; 220,000 tested, 0.45% active; in the data active = activation above about 27%;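 note: cells stimulated with NPY near EC25 plus isoproterenol at EC100; 0% = vehicle plus submaximal agonist and 100% = vehicle plus saturating agonist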
NPY-Y1 antag – NPY-Y1 (human) receptor antagonism | 200,000 tested, 1% active | AID 1040 | P25929 | HEK293-CNG Y1 cells, membrane potential fluorescence; NPY at EC95, then isoproterenol | inhibition, % at 3.6 µM;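 active = inhibition above the campaign mean inhibition of all tested compounds plus 3 SD, cut at about 20% in these data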;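 note: 0% = DMSO wells given NPY plus isoproterenol and 100% = isoproterenol alone without NPY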
Target sequence (P25929 whole entry, looked up): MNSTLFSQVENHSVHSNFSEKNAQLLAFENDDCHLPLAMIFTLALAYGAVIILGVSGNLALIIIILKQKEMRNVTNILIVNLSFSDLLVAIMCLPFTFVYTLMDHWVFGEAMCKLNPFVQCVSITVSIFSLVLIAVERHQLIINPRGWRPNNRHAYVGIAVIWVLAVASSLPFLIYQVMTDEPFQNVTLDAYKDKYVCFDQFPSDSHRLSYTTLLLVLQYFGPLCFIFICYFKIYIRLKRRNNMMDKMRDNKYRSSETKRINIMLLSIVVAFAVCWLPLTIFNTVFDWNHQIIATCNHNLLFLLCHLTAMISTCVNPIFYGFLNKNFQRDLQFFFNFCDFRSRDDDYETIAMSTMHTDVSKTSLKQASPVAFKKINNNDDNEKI
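System: HEK293 cells with Y1 receptor plus CNG channel / Probe or stimulus: NPY 25 nM then isoproterenol 1 µM plus Ro 20-1724 25 µM / Compound: one concentration, 3.6 µM, in 0.4% DMSO / Schedule: compound incubation 1 h at room temperature, readout 45 min post-stimulation / Measured by: membrane potential fluorescence / Read-out: % inhibition of NPY effect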
NPY Y2 blocker – antagonists of human neuropeptide Y receptor Y2. P49146. NPY-Y2 expressing cells, antagonist mode. inhibition, % at 2.7 µM. 140,000 tested, 0.99% active. AID 793; in the data active = inhibition above about 17%;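 note: 0% = vehicle with agonist challenge and 100% = reference antagonist with challenge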
NPY-Y1 PAM-ag – potentiators or agonists of human neuropeptide Y receptor Y1. P25929. NPY-Y1 expressing cells, potentiator/agonist activation. activation, % at 3.6 µM. 220,000 tested, 0.37% active. AID 1304; in the data active = activation above about 33%, passing the limit was not always enough;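 note: cells stimulated with NPY at EC10 then isoproterenol at EC100; 0% = low agonist plus stimulus and 100% = saturating agonist plus stimulus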
* hit, by the source's call. A selection: hits, their analogues and other compounds. The true share with any hit is near 1.9%.

Cn1c(N)c(C(=O)COc2ccc(Cl)cc2Cl)c(=O)n(C)c1=O was read as NPY2 pot ag 3, NPY-Y1 antag 5 and NPY-Y1 PAM-ag 7.
Screening CCCN(CCC)CCCNC(=S)Nc1ccc2nc(N3CCCC3)cc(C)c2c1 returned NPY2 pot ag -11, NPY-Y1 antag 22* and NPY-Y1 PAM-ag -25.
Screening Cc1oc(-c2ccccc2Cl)nc1CN1CCCN(C(=O)c2ccco2)CC1 returned NPY2 pot ag 3, NPY-Y1 antag 2 and NPY-Y1 PAM-ag -19.
`CCC(=O)N(c1ccc(C(=O)O)cc1)c1nc(-c2ccc(OC)cc2)c(C)s1` gave NPY2 pot ag 7, NPY-Y1 antag -1 and NPY-Y1 PAM-ag 16.
For C[C@H]1CC[C@H]2C(=O)N3[C@H](c4cccc(N5CCCC5=O)c4)[C@@H](C)CC[C@H]3C(=O)N2[C@@H]1c1cccc(N2CCCC2=O)c1 the results were NPY2 pot ag 0, NPY-Y1 antag -5, NPY Y2 blocker 0 and NPY-Y1 PAM-ag 0.
For CCN(CC)S(=O)(=O)c1cccc(NC(=O)COc2ccc(C#N)cc2OC)c1 the results were NPY2 pot ag -14, NPY-Y1 antag 17, NPY Y2 blocker 2 and NPY-Y1 PAM-ag -37.
C(=C\c1ccccc1)/CSc1nnc(-c2ccccn2)n1Cc1ccco1 was read as NPY2 pot ag -11, NPY-Y1 antag 21*, NPY Y2 blocker 20* and NPY-Y1 PAM-ag -56.
Screening CCc1nc2ccc(C)cc2c(C(=O)NC2CCCCC2C)c1C (stereo not given) returned NPY2 pot ag -53, NPY-Y1 antag 64*, NPY Y2 blocker 30* and NPY-Y1 PAM-ag -97.
`CCN(CC)C(=O)c1cc2c(=O)n3ccccc3nc2s1` gave NPY2 pot ag -13, NPY-Y1 antag -1, NPY Y2 blocker 3 and NPY-Y1 PAM-ag 7.
For O=C1C(=O)N(CC2CCCO2)C(c2ccccc2[N+](=O)[O-])/C1=C(/O)c1ccccc1 (stereo not given) the results were NPY2 pot ag 2, NPY-Y1 antag 1 and NPY-Y1 PAM-ag 17.
Cc1cc(C)cc(N(CCC(=O)Nc2nnc(C)s2)S(=O)(=O)c2ccc(Cl)cc2)c1 was read as NPY2 pot ag 6, NPY-Y1 antag 0, NPY Y2 blocker 2 and NPY-Y1 PAM-ag 0.
`COc1cccc(OC)c1OCCNC(C)(C)C` gave NPY2 pot ag 1, NPY-Y1 antag 4, NPY Y2 blocker 0 and NPY-Y1 PAM-ag 4.
For CN(C)CCNC(=O)c1ccc2c(c1)N(Cc1ccc(F)cc1)CCS2 the results were NPY2 pot ag 65*, NPY-Y1 antag -8, NPY Y2 blocker 5 and NPY-Y1 PAM-ag 75*.
For CN1c2ccccc2-c2nc3ccccc3n2C1c1ccccn1 (stereo not given) the results were NPY2 pot ag 5, NPY-Y1 antag -1, NPY Y2 blocker 2 and NPY-Y1 PAM-ag -1.
For O=C(O)CCc1ccc(-c2ccc(F)cc2)n1Cc1ccco1 the results were NPY2 pot ag 71*, NPY-Y1 antag -10, NPY Y2 blocker 0 and NPY-Y1 PAM-ag 80*.
Screening N=c1c2c(-c3ccccc3)c(-c3ccccc3)n(Cc3ccco3)c2ncn1CCN1CCOCC1 returned NPY2 pot ag 16, NPY-Y1 antag 42*, NPY Y2 blocker 43* and NPY-Y1 PAM-ag -11.
Screening COc1cc(-c2csc(N3CCOCC3)n2)cc(OC)c1OC returned NPY2 pot ag 19, NPY-Y1 antag -1, NPY Y2 blocker 0 and NPY-Y1 PAM-ag 2.
O=C(Nc1nccs1)c1ccc(S(=O)(=O)NCC2CCCCC2)cc1 was read as NPY2 pot ag 29, NPY-Y1 antag -16, NPY Y2 blocker 4 and NPY-Y1 PAM-ag 42*.
For O=C(NCCc1ccccc1)C1CCCN(S(=O)(=O)c2cnc[nH]2)C1 (stereo not given) the results were NPY2 pot ag 73*, NPY-Y1 antag 1, NPY Y2 blocker 0 and NPY-Y1 PAM-ag -16.
`O=C(COc1ccc2ccccc2c1)Nc1ccc2c3c(cccc13)CC2` gave NPY2 pot ag 5, NPY-Y1 antag 10, NPY Y2 blocker 21* and NPY-Y1 PAM-ag -3.
Screening O=C(c1ccc2c(c1)OCO2)N(Cc1ccco1)C1(C(=O)NC2CCCCC2)CCCCC1 returned NPY2 pot ag -7, NPY-Y1 antag 51*, NPY Y2 blocker 28* and NPY-Y1 PAM-ag -44.
`Cc1ccc(S(=O)(=O)N2CCN(C)CC2)cc1-c1nnc2c3ccccc3c(C)nn12` gave NPY2 pot ag -4, NPY-Y1 antag 37*, NPY Y2 blocker 40* and NPY-Y1 PAM-ag -40.
For Clc1cccc(-c2nnc(SCc3nc4ccccc4[nH]3)n2Cc2ccco2)c1 the results were NPY2 pot ag -37, NPY-Y1 antag 14, NPY Y2 blocker 4 and NPY-Y1 PAM-ag -27.
Screening FC(F)(F)c1cccc(NC(=S)NNC(=S)Nc2ccc(Cl)cc2)c1 returned NPY2 pot ag 45* and NPY-Y1 PAM-ag 74*.
Screening CCc1ccc2c(CN3CCc4ccccc43)cc(=O)oc2c1 returned NPY2 pot ag -9, NPY-Y1 antag 22*, NPY Y2 blocker 22* and NPY-Y1 PAM-ag -2.
CCCCCN(C(=O)CN1CCC(Cc2ccccc2)CC1)c1c(N)n(CCCC)c(=O)[nH]c1=O was read as NPY2 pot ag -9, NPY-Y1 antag 4 and NPY-Y1 PAM-ag -7.
Screening COc1ccccc1NC(=O)CSc1nc2ccccc2cc1Cc1ccccc1 returned NPY2 pot ag -8, NPY-Y1 antag 26*, NPY Y2 blocker 21* and NPY-Y1 PAM-ag -70.
For CC/S(C)=N/S(=O)(=O)c1ccc(C)cc1 (stereo not given) the results were NPY2 pot ag -9, NPY-Y1 antag -3, NPY Y2 blocker 3 and NPY-Y1 PAM-ag 8.
Screening CCC(C)NS(=O)(=O)c1ccc(NC(=O)C(Sc2ccccc2)c2ccccc2)cc1 (stereo not given) returned NPY2 pot ag 11, NPY-Y1 antag -2, NPY Y2 blocker -4 and NPY-Y1 PAM-ag 26.
`CNC(=S)NCCc1cc2c(OC)ccc(OC)c2[nH]c1=O` gave NPY2 pot ag 9, NPY-Y1 antag 3 and NPY-Y1 PAM-ag -2.
`CC(C)(C)c1nn(-c2ccccc2)c2[nH]c(=O)c(CNc3ccc4c(c3)OCCO4)cc12` gave NPY2 pot ag 39*, NPY-Y1 antag -12, NPY Y2 blocker -3 and NPY-Y1 PAM-ag 54*.
CCC(=O)N1CCN(c2ccccc2NC(=O)c2cccc(C)c2)CC1 was read as NPY2 pot ag -8, NPY-Y1 antag 5, NPY Y2 blocker 4 and NPY-Y1 PAM-ag -14.
Screening Clc1ccc(-c2cc(CSc3ccccc3)on2)cc1 returned NPY2 pot ag -3, NPY-Y1 antag 8, NPY Y2 blocker 15 and NPY-Y1 PAM-ag -43.
Screening CC1(C)CCCN(C(=O)c2ccc3c(c2NCCO)C(=O)c2ccccc2C3=O)C1 returned NPY2 pot ag 54*, NPY-Y1 antag -22, NPY Y2 blocker -9 and NPY-Y1 PAM-ag 51*.
Screening CCCCN(CCCC)CC(O)COc1ccccc1Br (stereo not given) returned NPY2 pot ag -3, NPY-Y1 antag 40*, NPY Y2 blocker 26* and NPY-Y1 PAM-ag -25.
N#CC(C#N)=C(Nc1ccc(F)cc1)SCc1cccc(Br)c1 was read as NPY2 pot ag 7, NPY-Y1 antag 20, NPY Y2 blocker 7 and NPY-Y1 PAM-ag -25.
